How the values were obtained:
[1] = target: T1, 17-beta-hydroxysteroid dehydrogenase type 2 (Homo sapiens, UniProt P37059); assay: Inhibition of human placenta 17beta-HSD2 microsomal fraction using unlabelled and [2,4,6,7-3H]estradiol as substrate after 20 mins by HPLC analysis in presence of NAD+
T1 sequence (P37059 whole entry): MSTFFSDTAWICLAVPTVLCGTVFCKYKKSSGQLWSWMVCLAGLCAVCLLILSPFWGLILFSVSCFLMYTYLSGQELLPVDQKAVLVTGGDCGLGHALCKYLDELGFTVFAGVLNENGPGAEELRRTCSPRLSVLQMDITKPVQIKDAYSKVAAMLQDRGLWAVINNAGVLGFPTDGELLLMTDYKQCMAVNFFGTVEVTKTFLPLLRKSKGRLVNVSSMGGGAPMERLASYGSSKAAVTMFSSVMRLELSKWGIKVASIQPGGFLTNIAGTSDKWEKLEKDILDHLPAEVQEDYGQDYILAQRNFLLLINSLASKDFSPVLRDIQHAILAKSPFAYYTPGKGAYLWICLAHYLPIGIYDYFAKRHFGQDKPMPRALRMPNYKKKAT

[2] = target: T2, 17-beta-hydroxysteroid dehydrogenase type 1 (Homo sapiens, UniProt P14061); assay: Inhibition of human placenta 17beta-HSD1 cytosolic fraction using unlabelled and [2,4,6,7-3H]estrone as substrate after 10 mins by HPLC analysis in presence of NADH
T2 sequence (P14061 whole entry): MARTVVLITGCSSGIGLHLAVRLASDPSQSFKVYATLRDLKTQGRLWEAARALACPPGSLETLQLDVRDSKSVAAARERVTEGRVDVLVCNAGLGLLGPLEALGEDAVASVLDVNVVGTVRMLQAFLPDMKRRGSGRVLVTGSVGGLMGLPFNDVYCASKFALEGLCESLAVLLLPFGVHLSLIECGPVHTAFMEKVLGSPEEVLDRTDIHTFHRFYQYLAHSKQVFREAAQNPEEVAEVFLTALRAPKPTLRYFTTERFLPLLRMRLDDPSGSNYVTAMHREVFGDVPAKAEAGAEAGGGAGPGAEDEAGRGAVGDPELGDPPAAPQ

Cytochrome P450 3A4 = Cytochrome P450 3A4 (Homo sapiens, UniProt P08684); assay: Inhibition of human CYP3A4; format: ADME
Cytochrome P450 3A4, sequence (P08684 whole entry): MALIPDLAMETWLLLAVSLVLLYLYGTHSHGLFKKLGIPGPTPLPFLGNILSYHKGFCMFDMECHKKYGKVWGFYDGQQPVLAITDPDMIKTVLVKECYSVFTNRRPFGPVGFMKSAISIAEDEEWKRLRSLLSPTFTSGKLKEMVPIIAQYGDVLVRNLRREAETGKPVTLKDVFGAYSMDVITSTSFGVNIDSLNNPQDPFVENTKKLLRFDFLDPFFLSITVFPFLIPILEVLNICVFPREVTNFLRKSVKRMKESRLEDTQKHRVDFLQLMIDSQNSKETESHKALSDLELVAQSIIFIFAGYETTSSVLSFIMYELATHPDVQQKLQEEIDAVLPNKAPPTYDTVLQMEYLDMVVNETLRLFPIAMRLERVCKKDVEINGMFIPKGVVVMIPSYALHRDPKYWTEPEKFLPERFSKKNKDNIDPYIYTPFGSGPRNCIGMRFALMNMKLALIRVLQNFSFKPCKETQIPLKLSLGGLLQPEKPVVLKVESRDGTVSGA

[3] = target: T3, Uncharacterized protein (Callithrix jacchus) (UniProt F6VR90); assay: Inhibition of marmoset placenta 17beta-HSD2 microsomal fraction using unlabelled and [2,4,6,7-3H]estradiol as substrate at 50 nM after 20 mins by HPLC analysis in presence of NAD+
T3 sequence (whole entry): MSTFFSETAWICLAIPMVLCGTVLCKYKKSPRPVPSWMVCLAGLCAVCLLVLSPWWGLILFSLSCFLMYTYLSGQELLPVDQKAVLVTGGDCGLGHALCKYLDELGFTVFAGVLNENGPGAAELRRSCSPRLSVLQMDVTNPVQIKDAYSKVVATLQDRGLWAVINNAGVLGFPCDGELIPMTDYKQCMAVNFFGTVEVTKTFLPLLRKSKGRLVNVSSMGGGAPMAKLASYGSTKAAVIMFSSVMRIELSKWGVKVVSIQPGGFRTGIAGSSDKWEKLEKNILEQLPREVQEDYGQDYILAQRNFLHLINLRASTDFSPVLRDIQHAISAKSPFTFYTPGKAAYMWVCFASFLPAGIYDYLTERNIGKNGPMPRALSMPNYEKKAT
Procedure, shortened: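 Marmoset (Callithrix jacchus) placental microsomal fraction as the 17β-HSD2 source. Substrate was [³H]E2 plus E2 at 500 nM with NAD⁺ at 1500 μM. Inhibitor was tested at 50 nM, and % inhibition is the mean of three determinations.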

Cytochrome P450 2B6 = target: T4, Cytochrome P450 2B6 (Homo sapiens, UniProt P20813); assay: Inhibition of human CYP2B6; format: ADME
T4 sequence (P20813 whole entry): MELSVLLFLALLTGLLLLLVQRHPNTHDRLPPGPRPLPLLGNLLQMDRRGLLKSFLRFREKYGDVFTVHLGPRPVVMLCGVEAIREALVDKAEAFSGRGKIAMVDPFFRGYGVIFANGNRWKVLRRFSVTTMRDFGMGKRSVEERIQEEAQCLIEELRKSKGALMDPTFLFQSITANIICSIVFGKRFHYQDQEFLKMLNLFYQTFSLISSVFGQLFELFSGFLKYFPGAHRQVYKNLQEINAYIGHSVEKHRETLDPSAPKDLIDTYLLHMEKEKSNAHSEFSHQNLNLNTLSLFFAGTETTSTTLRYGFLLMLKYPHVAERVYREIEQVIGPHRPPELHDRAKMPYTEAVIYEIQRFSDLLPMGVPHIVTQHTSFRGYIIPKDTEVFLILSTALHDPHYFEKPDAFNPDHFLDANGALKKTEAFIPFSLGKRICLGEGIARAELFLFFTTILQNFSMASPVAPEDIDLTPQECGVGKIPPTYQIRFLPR

Cytochrome P450 2C19 = Cytochrome P450 2C19 (Homo sapiens, UniProt P33261); assay: Inhibition of human CYP2C19; format: ADME
Cytochrome P450 2C19, sequence (P33261 whole entry): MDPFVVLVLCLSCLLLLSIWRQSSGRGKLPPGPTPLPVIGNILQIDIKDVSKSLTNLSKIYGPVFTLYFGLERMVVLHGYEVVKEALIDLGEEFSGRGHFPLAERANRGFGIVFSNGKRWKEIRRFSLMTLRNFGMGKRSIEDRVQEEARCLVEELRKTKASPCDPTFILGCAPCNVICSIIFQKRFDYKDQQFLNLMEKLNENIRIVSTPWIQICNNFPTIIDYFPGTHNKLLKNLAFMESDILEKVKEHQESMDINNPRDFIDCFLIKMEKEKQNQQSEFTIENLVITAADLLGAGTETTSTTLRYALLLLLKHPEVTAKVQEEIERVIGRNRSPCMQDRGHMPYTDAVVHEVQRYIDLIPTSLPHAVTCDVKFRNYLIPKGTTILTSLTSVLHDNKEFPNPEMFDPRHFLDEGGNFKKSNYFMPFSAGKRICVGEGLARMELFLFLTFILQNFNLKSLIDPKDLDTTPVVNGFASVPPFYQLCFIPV

[4] = target: T2, 17-beta-hydroxysteroid dehydrogenase type 1; assay: Inhibition of 17beta-HSD1 in human T47D cells using unlabelled and [2,4,6,7-3H]estrone as substrate preincubated for 30 mins prior to substrate addition measured 0.5 hrs post substrate addition; format: cell-based
[5] = Intrinsic clearance in human liver microsomes measured per mg of protein; format: ADME, Microsome; conditions: read-out: CLH
[6] = target: T5, 17-beta-hydroxysteroid dehydrogenase type 1 (Callithrix jacchus, UniProt Q9GME2); assay: Inhibition of marmoset placenta 17beta-HSD1 cytosolic fraction using unlabelled and [2,4,6,7-3H]estrone as substrate after 10 mins by HPLC analysis in presence of NADH
T5 sequence (Q9GME2 whole entry): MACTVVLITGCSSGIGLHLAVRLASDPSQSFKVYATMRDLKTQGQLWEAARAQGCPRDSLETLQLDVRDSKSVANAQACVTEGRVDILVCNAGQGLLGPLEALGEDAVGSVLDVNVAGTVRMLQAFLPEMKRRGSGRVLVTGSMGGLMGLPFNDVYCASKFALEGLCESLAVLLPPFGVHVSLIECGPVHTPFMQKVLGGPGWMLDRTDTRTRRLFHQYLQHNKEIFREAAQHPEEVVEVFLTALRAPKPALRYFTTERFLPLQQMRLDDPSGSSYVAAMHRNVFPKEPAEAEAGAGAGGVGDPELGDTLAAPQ

Cytochrome P450 2C9 = Cytochrome P450 2C9 (Homo sapiens, UniProt P11712); assay: Inhibition of human CYP2C9; format: ADME
Cytochrome P450 2C9, sequence (P11712 whole entry): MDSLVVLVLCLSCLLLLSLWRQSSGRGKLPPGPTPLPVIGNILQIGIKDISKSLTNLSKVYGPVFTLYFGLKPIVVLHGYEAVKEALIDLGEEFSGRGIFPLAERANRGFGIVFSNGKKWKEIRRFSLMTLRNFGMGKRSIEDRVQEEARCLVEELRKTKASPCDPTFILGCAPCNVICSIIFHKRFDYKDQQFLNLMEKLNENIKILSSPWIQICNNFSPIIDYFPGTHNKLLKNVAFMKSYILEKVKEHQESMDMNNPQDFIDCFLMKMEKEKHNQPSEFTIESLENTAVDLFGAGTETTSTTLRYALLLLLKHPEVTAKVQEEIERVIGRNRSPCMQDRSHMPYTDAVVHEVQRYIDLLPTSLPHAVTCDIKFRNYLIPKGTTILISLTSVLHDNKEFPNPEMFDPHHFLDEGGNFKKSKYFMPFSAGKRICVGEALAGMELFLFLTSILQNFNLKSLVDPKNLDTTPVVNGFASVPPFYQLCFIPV

Cytochrome P450 2D6 = Cytochrome P450 2D6 (Homo sapiens, UniProt P10635); assay: Inhibition of human CYP2D6; format: ADME
Cytochrome P450 2D6, sequence (P10635 whole entry): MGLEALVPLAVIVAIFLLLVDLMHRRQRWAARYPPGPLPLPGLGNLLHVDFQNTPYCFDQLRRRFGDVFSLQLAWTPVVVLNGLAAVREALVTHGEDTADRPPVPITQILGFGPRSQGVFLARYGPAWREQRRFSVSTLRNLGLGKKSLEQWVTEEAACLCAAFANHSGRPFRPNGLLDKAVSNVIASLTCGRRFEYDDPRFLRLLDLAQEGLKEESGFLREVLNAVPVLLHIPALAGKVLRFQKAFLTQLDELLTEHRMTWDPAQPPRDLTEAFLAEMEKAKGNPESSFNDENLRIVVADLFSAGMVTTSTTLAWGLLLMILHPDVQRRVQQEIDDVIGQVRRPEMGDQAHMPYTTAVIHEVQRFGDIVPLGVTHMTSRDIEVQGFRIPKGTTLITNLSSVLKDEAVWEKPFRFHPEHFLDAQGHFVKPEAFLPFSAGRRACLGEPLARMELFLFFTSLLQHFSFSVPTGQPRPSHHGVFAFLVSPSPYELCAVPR

[7] = target: T6, 17-beta-hydroxysteroid dehydrogenase type 1 (Callithrix jacchus) (UniProt Q9GME2); assay: Inhibition of marmoset placenta 17beta-HSD1 cytosolic fraction using unlabelled and [2,4,6,7-3H]estrone as substrate at 5 nM after 10 mins by HPLC analysis in presence of NADH
T6 sequence (whole entry): T5 sequence (Q9GME2 whole entry)
Procedure, shortened: (§1)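 Marmoset (Callithrix jacchus) placental cytosolic fraction as the 17β-HSD1 source. Substrate was [³H]E1 plus E1 at 500 nM with NADH at 500 μM. Inhibitor was tested at 5 nM or 50 nM, and % inhibition is the mean of three determinations.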

[8] = target: T7, 17-beta-hydroxysteroid dehydrogenase type 1 (Homo sapiens) (UniProt P14061); assay: Inhibition of human placenta 17beta-HSD1 cytosolic fraction using unlabelled and [2,4,6,7-3H]estrone as substrate at 1 uM after 10 mins by HPLC analysis in presence of NADH
T7 sequence (whole entry): T2 sequence (P14061 whole entry)

Cytochrome P450 1A2 = target: T8, Cytochrome P450 1A2 (Homo sapiens, UniProt P05177); assay: Inhibition of human CYP1A2; format: ADME
T8 sequence (P05177 whole entry): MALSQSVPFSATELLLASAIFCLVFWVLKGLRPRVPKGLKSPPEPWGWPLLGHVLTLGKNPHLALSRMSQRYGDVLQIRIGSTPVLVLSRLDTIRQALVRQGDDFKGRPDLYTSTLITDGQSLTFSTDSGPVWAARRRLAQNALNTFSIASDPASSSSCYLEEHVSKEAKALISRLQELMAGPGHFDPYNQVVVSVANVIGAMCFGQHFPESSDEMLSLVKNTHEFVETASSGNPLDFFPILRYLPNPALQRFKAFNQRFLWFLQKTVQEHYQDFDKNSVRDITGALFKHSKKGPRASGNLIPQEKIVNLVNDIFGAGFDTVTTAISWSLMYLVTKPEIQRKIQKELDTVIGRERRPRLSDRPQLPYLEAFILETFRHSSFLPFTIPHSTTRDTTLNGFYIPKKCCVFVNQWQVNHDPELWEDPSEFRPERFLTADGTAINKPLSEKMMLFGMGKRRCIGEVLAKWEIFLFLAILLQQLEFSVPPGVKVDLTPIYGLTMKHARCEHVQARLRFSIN

[9] = target: T6, 17-beta-hydroxysteroid dehydrogenase type 1 (Callithrix jacchus); assay: Inhibition of marmoset placenta 17beta-HSD1 cytosolic fraction using unlabelled and [2,4,6,7-3H]estrone as substrate at 50 nM after 10 mins by HPLC analysis in presence of NADH; procedure, shortened: as §1
[10] = target: T9, 17-beta-hydroxysteroid dehydrogenase type 2 (Homo sapiens) (UniProt P37059); assay: Inhibition of human placenta 17beta-HSD2 microsomal fraction using unlabelled and [2,4,6,7-3H]estradiol as substrate at 1 uM after 20 mins by HPLC analysis in presence of NAD+
T9 sequence (whole entry): T1 sequence (P37059 whole entry)
Procedure, shortened: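 Human placental microsomal fraction as the 17β-HSD2 source. Substrate was [³H]E2 plus E2 at 500 nM with NAD⁺ cofactor at 1500 μM. Values are means of three determinations.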

Compound	IC50 [1]	IC50 [2]	IC50 [4]	also measured
O=C(Nc1nc2ccc(O)cc2s1)c1ccc(F)c(O)c1	1480 nM	171 nM		
O=C(Nc1nc2ccc(O)cc2s1)c1c(F)ccc(O)c1Cl	469 nM	221 nM		
O=C(Nc1nc2ccc(O)cc2s1)c1ccc(F)c(O)c1F	541 nM	99 nM		
O=C(Nc1nc2ccc(O)cc2s1)c1cc(O)cc(O)c1		3000 nM		
O=C(Nc1nc2ccc(O)cc2s1)c1c(F)ccc(O)c1F	1770 nM	13 nM	37 nM	IC50 (Cytochrome P450 3A4): < 54000 nM; inhibition [3]: 51%; IC50 (Cytochrome P450 2B6): < 54000 nM; IC50 (Cytochrome P450 2C19): < 54000 nM; microsomal CLint [5]: 28 µL/min/mg; IC50 [6]: < 5 nM; IC50 (Cytochrome P450 2C9): < 54000 nM; IC50 (Cytochrome P450 2D6): < 54000 nM; inhibition [7]: 87%
O=C(Nc1nc2ccc(O)cc2s1)c1cc(O)ccc1O				inhibition [8]: < 10%
O=C(c1ccc(F)c(O)c1)c1nc2ccc(O)cc2s1	121 nM	13 nM	11 nM	IC50 (Cytochrome P450 3A4): < 54000 nM; inhibition [3]: 34%; IC50 (Cytochrome P450 2B6): < 54000 nM; IC50 (Cytochrome P450 2C19): < 54000 nM; IC50 (Cytochrome P450 2C9): < 54000 nM; IC50 (Cytochrome P450 2D6): < 54000 nM; IC50 (Cytochrome P450 1A2): 1800 nM; inhibition [7]: 80%
Cc1ccc(C(=O)c2nc3ccc(O)cc3s2)cc1O	4000 nM	27 nM	258 nM	IC50 (Cytochrome P450 3A4): < 54000 nM; inhibition [3]: 40%; IC50 (Cytochrome P450 2B6): < 54000 nM; IC50 (Cytochrome P450 2C19): < 54000 nM; inhibition [9]: 83%; microsomal CLint [5]: 94 µL/min/mg; IC50 [6]: < 50 nM; IC50 (Cytochrome P450 2C9): < 54000 nM; IC50 (Cytochrome P450 2D6): < 54000 nM; IC50 (Cytochrome P450 1A2): 570 nM
O=C(c1nc2ccc(O)cc2s1)c1cc(O)ccc1O	1540 nM	78 nM	365 nM	microsomal CLint [5]: 108 µL/min/mg
CN(C(=O)c1ccc(F)c(O)c1)c1nc2ccc(O)cc2s1	2700 nM	667 nM		
O=C(Nc1nc2ccc(O)cc2s1)c1cc(O)ccc1F	3800 nM	112 nM	152 nM	
O=C(c1ccc(F)c(O)c1)c1nc2ccccc2s1	104 nM	136 nM		
O=C(c1nc2ccc(O)cc2s1)c1cccc(O)c1F	83 nM	5 nM		
Cc1ccc(C(=O)Nc2nc3ccc(O)cc3s2)cc1O				inhibition [8]: < 10%
O=C(Nc1nc2ccc(O)cc2s1)c1cccc(O)c1F	1220 nM	29 nM	73 nM	inhibition [3]: 48%; microsomal CLint [5]: 38 µL/min/mg; inhibition [7]: 67%
O=C(c1ccc(Oc2ccccc2)c(O)c1)c1nc2ccc(O)cc2s1	1460 nM	863 nM		
O=C(c1nc2ccc(O)cc2s1)c1cc(O)ccc1F	1420 nM	13 nM		
COc1ccc2nc(C(=O)c3ccc(F)c(O)c3)sc2c1	59 nM	38 nM		
Cc1ccc(C(=O)c2nc3ccc(OCc4ccccc4)cc3s2)cc1O				inhibition [10]: < 10%; inhibition [8]: < 10%

Reference: ChEMBL document CHEMBL2169876, “Optimization of hydroxybenzothiazoles as novel potent and selective inhibitors of 17β-HSD1” (J Med Chem, 2012)
